ASAP1 inh = inhibitors of human ASAP1 ArfGAP activity, primary screen, biochemical, fluorescence polarization; Arf-GAP with SH3 domain, ANK repeat and PH domain-containing protein 1 (Homo sapiens), …; ASAP1-stimulated ARF1 GTP hydrolysis, GDP FP detection; inhibition, % at 16.5 µM; 0.19% of 360,000 active; AID 624377, 2012; in the data active = inhibition above about 25%;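 note: 0% = vehicle with enzyme and substrate and 100% = no enzyme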
ARFGAP1 inhibitor = inhibitors of rat ARFGAP1 GAP activity, primary screen, biochemical, fluorescence polarization, GDP tracer; ADP-ribosylation factor GTPase-activating protein 1 (Rattus norvegicus), Q62848; Arfgap1-stimulated ARF1 GTP hydrolysis, GDP FP detection; inhibition, % at 16.5 µM; 0.26% of 360,000 active; AID 651572, 2012;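 active = inhibition above a per-plate limit, mean inhibition of low control wells plus 3 SD, cut at about 25% in these data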;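 note: 0% = DMSO wells with enzyme and 100% = wells lacking Arfgap1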
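Material: rat Arfgap1 catalytic domain, aa 1-136; also added: human ARF1(Δ1-17)-GTP substrate; compound dosing: one concentration, 16.5 µM, DMSO 1.26%; incubation: GTP hydrolysis reaction 2 h at 25 °C; measured by: Tracer-displacement fluorescence polarization with EDTA stop, 620/688 nm; evaluation: % inhibition from polarization; repeats: one replicate per compound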
PAFAH1B3 inh = PAFAH1B3 enzyme inhibitors, primary screen, biochemical, fluorescence polarization, human; Platelet-activating factor acetylhydrolase IB subunit alpha1 (Homo sapiens), Q15102; recombinant PAFAH1B3, FP-rhodamine probe; inhibition, % at 3.39 µM; 0.28% of 340,000 active;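 active = inhibition above the screen-wide average of all tested compounds plus 3 SD, cut at about 25% in these data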;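 note: 0% = enzyme with DMSO only and 100% = wells lacking PAFAH1B3 protein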
Target sequence (Q15102 whole entry, looked up): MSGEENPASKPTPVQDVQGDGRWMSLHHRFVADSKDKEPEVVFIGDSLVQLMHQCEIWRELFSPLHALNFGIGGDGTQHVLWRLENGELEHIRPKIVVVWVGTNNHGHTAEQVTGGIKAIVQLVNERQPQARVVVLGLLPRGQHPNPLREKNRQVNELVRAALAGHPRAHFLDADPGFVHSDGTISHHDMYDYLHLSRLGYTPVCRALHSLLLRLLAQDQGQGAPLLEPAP
PAFAH2 inh = PAFAH2 enzyme inhibitors, primary screen, biochemical, fluorescence polarization, human | Platelet-activating factor acetylhydrolase 2, cytoplasmic (Homo sapiens), Q99487 | recombinant PAFAH2, FP-rhodamine activity probe | inhibition, % at 3.39 µM | 0.99% of 340,000 active | AID 492956, 2010;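 active = inhibition above the mean over all tested compounds plus 3 SD, cut at about 30% in these data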;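 note: inhibitors block probe labeling of enzyme so polarization drops; 0% = enzyme with DMSO and 100% = wells lacking PAFAH2 protein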
PAFAH1B2 inh = PAFAH1B2 enzyme inhibitors, primary screen, biochemical, fluorescence polarization, human. Platelet-activating factor acetylhydrolase IB subunit alpha2 (Homo sapiens), P68402. recombinant PAFAH1B2, FP-rhodamine activity probe. inhibition, % at 3.39 µM. 1.2% of 340,000 active. AID 492953, 2010;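 active = inhibition above the mean of all tested compounds plus 3 SD, cut at about 24% in these data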;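 note: 0% = enzyme with DMSO and 100% = wells lacking PAFAH1B2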
pPAFAH inh = pPAFAH enzyme inhibitors, primary screen, biochemical, fluorescence polarization, human; Platelet-activating factor acetylhydrolase (Homo sapiens), Q13093; 1.5% of 330,000 active; recombinant pPAFAH, FP-rhodamine probe fluorescence polarization; inhibition, % at 3.39 µM;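 active = inhibition above the mean inhibition across the screen plus 3 SD, cut at about 25% in these data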;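 note: inhibitors block binding of the rhodamine activity-based probe so polarization drops; 0% = enzyme with DMSO and 100% = wells lacking pPAFAH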
Target sequence (Q13093 whole entry, looked up): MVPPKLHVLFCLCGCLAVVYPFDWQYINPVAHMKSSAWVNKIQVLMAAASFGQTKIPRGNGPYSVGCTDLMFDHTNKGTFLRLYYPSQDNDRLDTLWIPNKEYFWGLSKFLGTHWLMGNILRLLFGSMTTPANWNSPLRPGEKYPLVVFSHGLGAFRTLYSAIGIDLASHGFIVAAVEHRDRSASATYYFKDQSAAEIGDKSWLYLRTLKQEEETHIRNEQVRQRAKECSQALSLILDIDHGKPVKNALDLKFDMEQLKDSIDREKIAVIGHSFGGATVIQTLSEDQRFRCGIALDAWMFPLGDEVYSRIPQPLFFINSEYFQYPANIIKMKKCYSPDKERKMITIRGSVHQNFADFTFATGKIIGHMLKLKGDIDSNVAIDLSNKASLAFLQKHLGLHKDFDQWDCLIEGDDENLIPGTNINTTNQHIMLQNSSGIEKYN
PAFAH2 FP conf = PAFAH2 enzyme inhibitors, confirmation, biochemical, fluorescence polarization, human; 65% of 2,300 active; recombinant PAFAH2, FP-rhodamine activity probe; inhibition, % at 3.39 µM; AID 493030, 2011; shares compounds with PAFAH2 inh;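 active = mean inhibition over three repeats above a set limit taken from the earlier primary screen, cut at about 30% in these data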;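 note: inhibitor blocks binding of rhodamine activity probe so polarization falls; 0% = enzyme with DMSO and 100% = wells lacking PAFAH2 protein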
Numbers without * were called inactive; / = not tested or not shown. Shown are actives, neighbours in structure and some others; about 2.7% of the full set was active somewhere.

SMILES	ASAP1 inh	ARFGAP1 inhibitor	PAFAH1B3 inh	PAFAH2 inh	PAFAH1B2 inh	pPAFAH inh	PAFAH2 FP conf
CCN(CC)S(=O)(=O)c1cc(C(=O)OCC(=O)NC(=O)c2cccn2C)ccc1C	-6	-7	-4	62*	6	18	50*
O=c1[nH]c2cc(C(F)(F)F)ccc2n1-c1cc(C(F)(F)F)ccc1O	-19	-8	-3	49*	2	13	42*
CC(=O)OC[C@H]1O[C@H](C#Cc2ccc(C(C)(C)C)cc2)C=C[C@H]1OC(=O)Nc1ccccc1	-10	3	/	/	/	/	/
N#CCC(=O)Nc1ccc(C(=O)OCC(=O)NC2CCCCCC2)cc1	0	5	4	83*	3	6	84*
CS(=O)(=O)N1Cc2ccccc2CC1C(=O)OCC(=O)NCCc1ccc(S(N)(=O)=O)cc1 (stereo not drawn)	12	15	8	-5	9	1	/
COc1ccccc1/C=C/C(=O)OCC(=O)N1CCc2ccccc21	6	11	5	77*	2	1	71*
CCN1C(=O)[C@@H]2[C@H](C1=O)[C@@H]1C(=O)Nc3ccccc3C(=O)N1[C@@H]2c1cccc(Cl)c1	/	/	5	9	3	5	/
COc1cc(C(=O)O[C@H]2C/C(C)=C/CC[C@]3(C)O[C@@H]3C(O)C2C(C)C)cc(OC)c1OC (stereo partly drawn)	-1	-8	4	-4	5	2	/
CC(=O)N(C)c1ccc(NC(=O)c2ccc([N+](=O)[O-])cc2Cl)cc1	13	12	11	-4	1	2	/
CCN1CCN(C2=C(NS(=O)(=O)c3ccc(C)cc3)C(=O)c3ccccc3C2=O)CC1	11	4	6	-2	8	0	/
O=C1Nc2cc(C(=O)N3CCN(c4ccccc4F)CC3)ccc2NC1CSCc1ccccc1F (stereo not drawn)	/	/	/	/	/	13	/
COc1ccc(C(=O)OCC(=O)NC2CCCC2)c(OC)c1	-6	3	0	70*	-1	6	56*
O=[N+]([O-])c1ccc(COc2cccc(CO)c2)cc1	-3	-2	/	/	/	/	/
Oc1cc2c(cc1O)[C@H]1c3ccc(O)c(O)c3OC[C@@]1(O)C2	3	-10	5	15	2	-1	/
COc1cc2nc(CCc3ccccc3)oc(=O)c2cc1OC	-10	-13	3	36*	13	6	22
CC1CCCCC1NC(=O)COC(=O)c1ccc2c(c1Cl)C(=O)c1ccccc1C2=O (stereo not drawn)	0	2	5	54*	0	20	55*
CCNC(=O)C1CCCN(C(=O)c2ccc3c(c2)CCO3)CC1 (stereo not drawn)	-15	1	/	/	/	/	/
O=C(COC(=O)/C=C/c1ccc(F)cc1)NCc1cccs1	1	15	5	62*	2	6	47*
O=C(COC(=O)c1ccccc1OC(F)F)Nc1ccc(N2CCCCC2)cc1	2	-2	10	42*	3	22	37*
COc1ccc(CNC(=O)COC(=O)CN2C(=O)NC3(CCCC3)C2=O)cc1	-8	-8	1	-2	7	2	/
Oc1ccc2c(c1)OCC1(O)Cc3cc(O)c(O)cc3C21 (stereo not drawn)	3	6	11	34*	13	/	12
CC1CCN(C(=O)COC(=O)CCC(=O)c2ccc(F)cc2)CC1	8	-10	/	/	/	12	/
CCOC(=O)/C(=N/Nc1ccc(C)cc1)S(=O)(=O)c1ccc(Cl)cc1	6	2	4	-2	3	8	/
COc1ccc(NC(=O)N(C)C[C@@H]2OCCCC[C@@H](C)Oc3ccc(NS(C)(=O)=O)cc3C(=O)N([C@H](C)CO)C[C@@H]2C)cc1	2	-3	/	/	/	/	/
F[B-](F)(F)c1cncnc1	-8	-8	/	/	/	/	/
SMILES	ASAP1 inh	ARFGAP1 inhibitor	PAFAH1B3 inh	PAFAH2 inh	PAFAH1B2 inh	pPAFAH inh	PAFAH2 FP conf
Cc1ccc(S(=O)(=O)N2CCOCC2)cc1NC(=O)COC(=O)c1ccc2c(c1)OCO2	-9	7	-4	64*	-1	1	52*
CC(C=NN=C1C(=O)Nc2ccccc21)=Cc1ccccc1	-6	-1	/	/	/	/	/
COC(=O)[C@]12C[C@H](CC(=O)N3CCN(C(=O)c4ccco4)CC3)C(=O)N(CCC3=CCCCC3)C1=C[C@H](C(C)(C)C)O[C@@H]2C	0	5	/	/	/	/	/
CCOC(=O)N1CCN(C(=O)Cc2ccc(Cl)cc2)CC1	6	0	6	1	3	1	/
CSCCC(NS(=O)(=O)c1ccc(Cl)cc1)C(=O)O (stereo not drawn)	-2	5	-1	35*	4	-2	29
Cc1nn(-c2ccccc2)c(C)c1C(=O)OCC(=O)Nc1ccccc1	4	7	3	55*	7	2	43*
CCc1ccc(NC(=O)c2noc3c2CCCCC3)cc1	-7	-2	10	-3	4	-3	/
O=C(COC(=O)/C=C/c1ccco1)NCc1ccc(Cl)cc1	-3	0	2	43*	4	-3	38*
COC(=O)c1ccc(COc2ccc(/C=N/O)cc2OC)o1	0	1	11	0	-3	-2	/
COc1cc(C(=O)OCC(=O)Nc2ccc(C)cc2)cc(OC)c1OC	7	-1	6	31*	2	0	16
O=C(COC(=O)c1cccs1)Nc1cccc(S(=O)(=O)N2CCOCC2)c1	-6	-8	4	64*	-3	3	63*
O=C(COC(=O)c1ccc(O)cc1)NC1CCCCCCC1	-11	-3	/	/	/	/	/
COC(=O)[C@@H](Cc1ccccc1)NC(=O)[C@H]1CCC(=O)N1C(=O)OCc1ccccc1	1	4	5	41*	1	4	28
COc1cccc(/C=C2\SC(=S)N(NS(=O)(=O)c3ccc(C)cc3)C2=O)c1OC	-3	-22	6	33*	5	16	22

Compound activity as filed in PubChem.
